From ChEMBL document CHEMBL1914378, “Synthesis and apoptosis inducing ability of new anilino substituted pyrimidine sulfonamides as potential anticancer agents” (Eur J Med Chem, 2011) come the findings set out here.

SMILES strings stand for the structures. pIC50: −log10 of the molar value. Counter-ions that a name gives are not always drawn. Active and inactive are the calls of the source. The calls are words filed in the database; no cut-off is given here.

In experiment [1] the test system is K562. In words: Cytotoxicity against human K562 cells after 24 hrs by MTT assay. The format is functional, cell-based. The note with it: K562, 24 h. For orientation: Tetrazolium dyes change colour on reduction, which living cells bring about.
Another experiment concerns MCF7. In words: Cytotoxicity against human MCF7 cells after 24 hrs by MTT assay. In kind it is functional, cell-based. The settings on record: MCF7, 24 h.
The next experiment has as its system MDA-MB-231. In words: Cytotoxicity against human MDA-MB-231 cells after 24 hrs by MTT assay. The note with it: MDA-MB-231, 24 h. The format is functional, cell-based.
In experiment [2] the test system is K562. In words: Inhibition of NF-kappaB p65 in human K562 cells assessed as down regulation of STAT3 protein level at 10 uM after 24 hrs by Western blot analysis. The format is cell-based. The method, boiled down: (§1)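 K562 cells treated 24 h with compound at 10 (micro)M; lysed in ice-cold RIPA with protease/phosphatase inhibitors, centrifuged 12,000 rpm 10 min, protein by Bradford. 30 µg per lane on 12% SDS-PAGE, PVDF transfer, blocked 2 h RT in TBST with 5% blocking powder. Primary antibody 4 °C overnight, HRP secondary 1:2000 1 h RT; chemiluminescence; β-actin loading control; untreated cells as control.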
(Immunoblotting shows a protein as a band on a membrane.)

For experiment [3], the system named is K562. In words: Antiproliferative activity against human K562 cells assessed as down regulation of c-myc protein expression at 10 uM after 24 hrs by Western blot analysis relative to control. In kind it is functional, cell-based. The method, boiled down: as §1
The test system of experiment [4] is K562. In words: Induction of apoptosis in human K562 cells assessed as effect on TNFR1 protein expression at 10 uM after 24 hrs by Western blot analysis. In kind it is functional, cell-based.
Experiment [5] relates to K562. In words: Antiproliferative activity against human K562 cells assessed as reduction in incorporation of BrdU into cellular DNA at 10 uM after 24 hrs. In kind it is functional, cell-based. The method, boiled down:
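K562 cells seeded 15,000/well, grown 24 h, then labelled with BrdU 5 h at RT, then exposed to compound at final 10 (micro)M for 24 h. Detection by anti-BrdU, HRP secondary (1:2000) 30 min, TMB substrate 30 min at room temperature; optical density read at 450 nm.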

The subject of experiment [6] is K562. In words: Induction of apoptosis in human K562 cells assessed as DNA fragmentation at 10 uM after 24 hrs by TUNEL assay. In kind it is functional, cell-based. The method, boiled down:
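TUNEL on K562 cells after 24 h exposure at 10 (micro)M: TdT-mediated incorporation of fluorescein-dUTP at free 3'-OH ends of fragmented DNA, run per kit maker's protocol; green-stained cells scored as TUNEL-positive; untreated cells as staining control.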

The subject of experiment [7] is K562. In words: Cell cycle arrest in human K562 cells at G1 phase assessed as decrease in cyclin D1 protein level at 10 uM after 24 hrs by Western blot analysis relative to control. In kind it is functional, cell-based. The method, boiled down: as §1
The test system of experiment [8] is K562. In words: Cell cycle arrest in human K562 cells at G1 phase assessed as decrease in CDK4 protein level at 10 uM after 24 hrs by Western blot analysis relative to control. The format is functional, cell-based. The method, boiled down: as §1
The subject of experiment [9] is K562. In words: Induction of apoptosis in human K562 cells assessed as upregulation of caspase3 protein expression at 10 uM after 24 hrs by Western blot analysis. The format is functional, cell-based. The method, boiled down: as §1
The test system of experiment [10] is K562. In words: Induction of apoptosis in human K562 cells assessed as upregulation of caspase7 protein expression at 10 uM after 24 hrs by Western blot analysis. In kind it is functional, cell-based. The method, boiled down: as §1
The subject of experiment [11] is K562. In words: Inhibition of NF-kappaB p65 in human K562 cells at 10 uM after 24 hrs by Western blot analysis. The format is cell-based. The method, boiled down:
as §1

Experiment [12] relates to K562. In words: Inhibition of NF-kappaB p65 in human K562 cells assessed as decrease of S473 phosphorylated Akt1 level at 10 uM after 24 hrs by Western blot analysis. The format is cell-based. The method, boiled down: as §1

By pIC50 is commonly meant −log10 of the IC50, conventionally taken in molar units. A higher pIC50 goes with a small IC50. Regarding `COc1cc(-c2ccnc(Nc3cc(NS(=O)(=O)c4ccc5ccccc5c4)ccc3C)n2)cc(OC)c1OC`, the pIC50 is 5.01 with K562 [1], 4.94 in the experiment on MCF7 and 5.12 in the experiment on MDA-MB-231.

Turning to `COc1ccc(S(=O)(=O)Nc2ccc(C)c(Nc3nccc(-c4cc(OC)c(OC)c(OC)c4)n3)c2)cc1`, the negative logarithm of the IC50 (pIC50) in the experiment with K562 [1] is 5.04; in the experiment with MCF7 it was 4.91; in the experiment on MDA-MB-231 it was 5.16.

As for `Cc1ccc(NS(=O)(=O)c2ccc(Cl)cc2)cc1Nc1nccc(-c2cccnc2)n1`, the pIC50 in the experiment with K562 [1] is 4.99; in the experiment on MCF7, 4.93; with MDA-MB-231, 5.11.

`Cc1ccc(NS(=O)(=O)c2ccc3ccccc3c2)cc1Nc1nccc(-c2cccnc2)n1`: the values for the pIC50 in the experiment with K562 [1], with MCF7 and in the experiment on MDA-MB-231 were 5.00, 4.92 and 5.08, respectively.

As to `Cc1ccc(NS(=O)(=O)c2ccc(-c3ccccc3)cc2)cc1Nc1nccc(-c2cccnc2)n1`, the pIC50 with K562 [1] was 5.02; in the experiment with MCF7 it was 4.93; in the experiment on MDA-MB-231, 5.10.

Turning to `Cc1ccc(NC(=O)c2ccc(CN3CCN(C)CC3)cc2)cc1Nc1nccc(-c2cccnc2)n1` [IMATINIB MESYLATE], the negative logarithm of the IC50 (pIC50) with K562 [1] was 6.68; with MCF7, 6.08; in the experiment on MDA-MB-231 it was 5.74.

In the case of `COc1cc(-c2ccnc(Nc3cc(NS(=O)(=O)c4ccc(-c5ccccc5)cc4)ccc3C)n2)cc(OC)c1OC`, the result in the experiment with K562 [2], in the experiment with K562 [3], in the experiment on K562 [5], in the experiment on K562 [6], with K562 [7] and with K562 [8] was Active. The outcome in the experiment on K562 [9], in the experiment on K562 [10], with K562 [11] and in the experiment on K562 [12] was Active. The values for the pIC50 in the experiment on K562 [1], in the experiment with MCF7 and in the experiment on MDA-MB-231 were 5.25, 5.03 and 5.16, respectively. In addition, the outcome in the experiment with K562 [4] was inactive.

Regarding `COc1ccc(S(=O)(=O)Nc2ccc(C)c(Nc3nccc(-c4cc(OC)c(OC)c(OC)c4)n3)c2)cc1OC`, the outcome in the experiment on K562 [2], in the experiment with K562 [5], in the experiment with K562 [6], in the experiment on K562 [7], with K562 [8] and with K562 [9] was Active. For the same molecule, the result in the experiment with K562 [10] and with K562 [12] was Active. In addition, the values for the negative logarithm of the IC50 (pIC50) in the experiment on K562 [1], in the experiment on MCF7 and in the experiment on MDA-MB-231 were 5.07, 4.94 and 5.13, respectively. The result in the experiment with K562 [4] was inactive.

As for `Cc1ccc(NS(=O)(=O)c2cnc3ccccc3c2)cc1Nc1nccc(-c2cccnc2)n1`, the result in the experiment on K562 [2], in the experiment with K562 [5], in the experiment with K562 [6], with K562 [7], in the experiment with K562 [8] and in the experiment with K562 [9] was Active. Also, the outcome with K562 [10] and in the experiment with K562 [12] was Active. Also, the negative logarithm of the IC50 (pIC50) is 5.23 with K562 [1], 5.00 in the experiment with MCF7 and 5.14 in the experiment on MDA-MB-231. The outcome in the experiment on K562 [4] and in the experiment with K562 [11] was inactive.
